ChEMBL document CHEMBL3351625, “Ethyl 2-(benzylidene)-7-methyl-3-oxo-2,3-dihydro-5H-thiazolo[3,2-a]pyrimidine-6-carboxylate analogues as a new scaffold for protein kinase casein kinase 2 inhibitor” (Bioorg Med Chem, 2014)
Activity calls are given as the source filed them. The calls are words filed in the database; no cut-off is given here.

What was measured:
SNU484 = test: Cytotoxicity against human SNU484 cells assessed as cell viability at 10 uM after 24 hrs by MTT assay; assay type: functional, cell-based
Procedure, shortened: (§1)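 Lines from Korea Cell Line Bank, kept in RPMI1640 with serum and penicillin/streptomycin at 37 °C, 5% CO2. Seeded at 1 × 10⁴ cells/well and grown 24 h, then exposed to the inhibitor for 24 h. MTT added at 4 mg/mL final for 2 h, formazan taken up in DMSO, absorbance read at 570 nm. Run in quadruplicate.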

HepG2 [1] = test: Cytotoxicity against human HepG2 cells assessed as cell viability at 10 uM after 24 hrs by MTT assay; assay type: functional, cell-based
Procedure, shortened: (§2)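 AGS and HepG2 kept in Modified Eagle's Medium with serum and antibiotics at 37 °C, 5% CO2. Seeded at 1 × 10⁴ cells/well and grown 24 h, then exposed for 24 h. MTT at 4 mg/mL final for 2 h, formazan dissolved in DMSO, A570. Quadruplicate.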

AGS [2] = test: Cytotoxicity against human AGS cells assessed as cell viability at 10 uM after 24 hrs by MTT assay; assay type: functional, cell-based; procedure, shortened: as §2
MKN-45 = test: Cytotoxicity against human MKN45 cells assessed as cell viability at 10 uM after 24 hrs by MTT assay; assay type: functional, cell-based; procedure, shortened: as §1
TE-2 [3] = test: Cytotoxicity against human TE2 cells expressing CK2 assessed as cell viability at 10 uM after 24 hrs by MTT assay; assay type: functional, cell-based
Procedure, shortened: (§3)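 Esophageal TE2 cells stably carrying GFP or CK2α were plated at 1 × 10⁴ cells/well and grown 24 h. They were then exposed for 24 h, given MTT at 4 mg/mL final for 2 h, formazan dissolved in DMSO, absorbance at 570 nm.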

Hep 3B2 = test: Cytotoxicity against human Hep3B cells assessed as cell viability at 10 uM after 24 hrs by MTT assay; assay type: functional, cell-based
Procedure, shortened: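 Hep3B kept in Dulbecco's Modified Eagle's Medium with serum and antibiotics at 37 °C, 5% CO2. Seeded at 1 × 10⁴ cells/well and grown 24 h, then exposed for 24 h. MTT at 4 mg/mL final for 2 h, DMSO solubilisation, A570. Quadruplicate.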

SK-HEP1 [4] = test: Cytotoxicity against human SKHEP1 cells assessed as cell viability at 10 uM after 24 hrs by MTT assay; assay type: functional, cell-based
SNU668 = test: Cytotoxicity against human SNU668 cells assessed as cell viability at 10 uM after 24 hrs by MTT assay; assay type: functional, cell-based; procedure, shortened: as §1
MKN-28 [5] = test: Cytotoxicity against human MKN28 cells assessed as cell viability at 10 uM after 24 hrs by MTT assay; assay type: functional, cell-based; procedure, shortened: as §1
SNU739 [6] = test: Cytotoxicity against human SNU739 cells assessed as cell viability at 10 uM after 24 hrs by MTT assay
SNU878 = test: Cytotoxicity against human SNU878 cells assessed as cell viability at 10 uM after 24 hrs by MTT assay; assay type: functional, cell-based; procedure, shortened: as §1
TE-2 [7] = test: Cytotoxicity against GFP-tagged human TE2 cells assessed as cell viability at 10 uM after 24 hrs by MTT assay; assay type: functional, cell-based; procedure, shortened: as §3
MKN-74 = test: Cytotoxicity against human MKN74 cells assessed as cell viability at 10 uM after 24 hrs by MTT assay; assay type: functional, cell-based; procedure, shortened: as §1
NCI-N87 = test: Cytotoxicity against human NCI-N87 cells assessed as cell viability at 10 uM after 24 hrs by MTT assay; assay type: functional, cell-based; procedure, shortened: as §1
SNU761 = test: Cytotoxicity against human SNU761 cells assessed as cell viability at 10 uM after 24 hrs by MTT assay; assay type: functional, cell-based; procedure, shortened: as §1
MKN-1 [8] = test: Cytotoxicity against human MKN1 cells assessed as cell viability at 10 uM after 24 hrs by MTT assay; assay type: functional, cell-based; procedure, shortened: as §1
MKN-1 [9] = test: Induction of apoptosis in TRAIL-resistant human MKN1 cells assessed as cell death at 10 uM after 24 hrs and subsequently treated with TRAIL 200 ng/ml for 2 hr by Annexin-V-FLUOS staining; assay type: functional, cell-based
Procedure, shortened: (§4)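 Cells were left untreated or pretreated with the inhibitor at 10 µM for 24 h, then exposed to TRAIL (200 ng/mL) for 2 h. They were then washed with PBS and stained with Annexin-V-FLUOS/propidium iodide for 15 min. Apoptotic cells were counted by fluorescence microscopy. Viability was assessed in parallel by MTT. Data are given as mean ± SD.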

MKN-28 [10] = test: Induction of apoptosis in TRAIL-resistant human MKN28 cells assessed as cell death at 10 uM after 24 hrs and subsequently treated with TRAIL 200 ng/ml for 2 hr by Annexin-V-FLUOS staining; assay type: functional, cell-based; procedure, shortened: as §4
Casein kinase II [11] = molecular target: T1, Casein kinase II (Homo sapiens, UniProt P19784+P67870+P68400); test: Competitive inhibition of human CK2 assessed as competitive with respect to ATP; assay type: protein-complex assay
SNU739 [12] = test: Induction of apoptosis in TRAIL-resistant human SNU739 cells assessed as cell death at 10 uM after 24 hrs and subsequently treated with TRAIL 200 ng/ml for 2 hr by Annexin-V-FLUOS staining; assay type: functional, cell-based; procedure, shortened: as §4
SK-HEP1 [13] = test: Induction of apoptosis in TRAIL-resistant human SKHEP1 cells assessed as cell death at 10 uM after 24 hrs and subsequently treated with TRAIL 200 ng/ml for 2 hr by Annexin-V-FLUOS staining; assay type: functional, cell-based; procedure, shortened: as §4
AGS [14] = test: Induction of apoptosis in TRAIL-resistant human AGS cells assessed as cell death at 10 uM after 24 hrs and subsequently treated with TRAIL 200 ng/ml for 2 hr by Annexin-V-FLUOS staining; assay type: functional, cell-based; procedure, shortened: as §4
[15] = molecular target: Casein kinase II subunit alpha (Homo sapiens) (UniProt P68400); test: Inhibition of recombinant human CK2alpha assessed as inhibition of phosphorylation of GST-CS by Coomassie brilliant blue staining based autoradiography
[16] = molecular target: Casein kinase II subunit alpha (Homo sapiens) (UniProt P68400); test: Inhibition of recombinant human CK2alpha assessed as inhibition of phosphorylation of GST-CS at 10 uM by Coomassie brilliant blue staining based autoradiography
HepG2 [17] = test: Induction of apoptosis in TRAIL-resistant human HepG2 cells assessed as cell death at 10 uM after 24 hrs and subsequently treated with TRAIL 200 ng/ml for 2 hr by Annexin-V-FLUOS staining; assay type: functional, cell-based; procedure, shortened: as §4
[18] = molecular target: Casein kinase II (Homo sapiens) (UniProt P67870+P68400+P19784); test: (§5) Inhibition of human CK2 assessed as residual activity by KinaseProfiler assay; assay type: protein-complex assay
Casein kinase II [19] = molecular target: T1, Casein kinase II; test: as §5; assay type: protein-complex assay

Row | Compound | Activity (SNU484) | Activity (HepG2 [1]) | Activity (AGS [2]) | Activity (MKN-45) | Activity (TE-2 [3]) | Activity (Hep 3B2) | Activity (SK-HEP1 [4]) | Activity (SNU668) | Activity (MKN-28 [5]) | Activity (SNU739 [6]) | Activity (SNU878) | Activity (TE-2 [7]) | Activity (MKN-74) | Activity (NCI-N87) | Activity (SNU761) | Activity (MKN-1 [8]) | inhibition [16] | further results
1 | Brc1c(Br)c(Br)c2[nH]nnc2c1Br | Active | Active | Active | Active | Active | Active | Active | Active | Active | Active | Active | Active | Active | Active | Active | Active |  | 
2 | CCOC(=O)C1=C(C)N=c2s/c(=C\c3ccc(O)c(O)c3)c(=O)n2C1c1ccc(Cl)cc1 (centres undefined) | Active | Active | Active | Active | Active | Active | Active | Active | Active | Active | Active | Active | Active | Active | Active | Active | Active | Activity (MKN-1 [9]): Active; Activity (MKN-28 [10]): Active; Ki (Casein kinase II [11]): 0.78 µM; Activity (SNU739 [12]): Active; Activity (SK-HEP1 [13]): Active; Activity (AGS [14]): Active; inhibition [15]: Active; Activity (HepG2 [17]): Active; Activity [18]: Active
3 | CCOC(=O)C1=C(C)N=c2s/c(=C\c3cc(O)c(O)c(O)c3)c(=O)n2C1c1ccc(Cl)cc1 (centres undefined) |  |  |  |  |  |  |  |  |  |  |  |  |  |  |  |  | Active | IC50 (Casein kinase II [19]): 8.79 µM
